Source: ChEMBL document CHEMBL3272018, “Synthesis of aziridinylallylaminophosphine oxides and sulfides as potential adjuvant cancer chemotherapeutic agents” (J Med Chem, 1976)
Active and inactive are the calls of the source. The rule behind the calls is not given here.

Columns and labels:
[1] = tested on: Rattus norvegicus; experiment: Toxicity in rat allografted with rat Walker 256 cells intramuscularly assessed as change in body weight at 2 mg/kg, qd administered for 5 days; assay type: organism-based; design: dose 2 mg/kg, route intramuscular; conditions: in vivo, im, 120 h
In short: (§1)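 Walker 256 carcinoma solid-tumour system in rats (parent line, or the line resistant to cytoxan). Dosing was one injection per day for 5 days. Toxicity was taken as the average net body-weight change of the treated group minus the average net weight change of the untreated tumour-bearing controls, in grams.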

[2] = tested on: Rattus norvegicus; experiment: Toxicity in rat allografted with cytoxan-resistant rat Walker 256 cells intramuscularly assessed as change in body weight at 0.12 mg/kg, qd administered for 5 days; assay type: organism-based; design: dose 0.12 mg/kg, route intramuscular; conditions: in vivo, im, 120 h
In short: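 Cytoxan-resistant Walker 256 solid tumour in rats, one injection daily for 5 days. Toxicity is the average net body-weight change of the treated group minus that of the untreated controls, in grams.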

[3] = tested on: W256; experiment: Antitumor activity against cytoxan-resistant rat Walker 256 cells intramuscularly allografted in rat assessed as survival rate at 1 mg/kg, qd administered for 5 days; assay type: functional, organism-based; design: dose 1 mg/kg
In short: (§2)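 Rats bearing Walker 256 carcinoma as a solid tumor; lines 1-8 use a cytoxan-resistant Walker 256 subline. Dosed once daily for 5 days. Treated (T) and untreated control (C) groups are compared, and the response is given as T/C percentage, reflecting increase in survival time. Host weight change is the average weight change of the test group minus that of the controls, in grams.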

[4] = tested on: W256; experiment: Antitumor activity against rat Walker 256 cells intramuscularly allografted in rat assessed as survival rate at 0.5 mg/kg, qd administered for 5 days; assay type: functional, organism-based; design: dose 0.5 mg/kg; in short: as §2
[5] = tested on: W256; experiment: Antitumor activity against cytoxan-resistant rat Walker 256 cells intramuscularly allografted in rat assessed as tumor growth inhibition at 0.25 mg/kg, qd administered for 5 days relative to control; assay type: functional; conditions: W256, im, 120 h, route intramuscular, read-out: TGI
In short: (§3)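 Dosed once daily for 5 days. Response is tumor progression in treated (T) versus untreated control (C) animals, expressed as T/C percentage. Host weight change is reported as the average net weight change of the test group minus that of the controls, in grams.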

[6] = tested on: W256; experiment: Antitumor activity against rat Walker 256 cells intramuscularly allografted in rat assessed as tumor growth inhibition at 0.25 mg/kg, qd administered for 5 days relative to control; assay type: functional; conditions: W256, im, 120 h, route intramuscular, read-out: TGI; in short: as §3
[7] = tested on: Rattus norvegicus; experiment: Toxicity in rat allografted with rat Walker 256 cells intramuscularly assessed as change in body weight at 0.062 mg/kg, qd administered for 5 days; assay type: organism-based; design: dose 0.062 mg/kg, route intramuscular; conditions: in vivo, im, 120 h; in short: as §1
[8] = tested on: W256; experiment: Antitumor activity against rat Walker 256 cells intramuscularly allografted in rat assessed as tumor growth inhibition at 0.5 mg/kg, qd administered for 5 days relative to control; assay type: functional; conditions: W256, im, 120 h, route intramuscular, read-out: TGI; in short: as §3
[9] = species: Rattus norvegicus; experiment: Toxicity in Wistar-Furth rat assessed as decrease in mature spermatocytes measured for 24 hrs; assay type: organism-based; conditions: in vivo
In short: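 Wistar-Furth rats were injected daily for 5 days at the antifertility-study doses of 1 or 5 mg/kg, depending on agent. Testes or ovaries were taken at sacrifice after 1, 3 or 24 h. Cryostat frozen sections were fixed in 95% alcohol for 10 min and stained with acridine orange (DNA green, RNA red). Results were compared with untreated controls.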

[10] = tested on: W256; experiment: Antitumor activity against cytoxan-resistant rat Walker 256 cells intramuscularly allografted in rat assessed as survival rate at 0.12 mg/kg, qd administered for 5 days; assay type: functional, organism-based; design: dose 0.12 mg/kg; in short: as §2
[11] = tested on: Rattus norvegicus; experiment: Toxicity in rat allografted with rat Walker 256 cells intramuscularly assessed as change in body weight at 0.5 mg/kg, qd administered for 5 days; assay type: organism-based; design: dose 0.5 mg/kg, route intramuscular; conditions: in vivo, im, 120 h; in short: as §1
[12] = tested on: Rattus norvegicus; experiment: Toxicity in rat allografted with rat Walker 256 cells intramuscularly assessed as change in body weight at 1 mg/kg, qd administered for 5 days; assay type: organism-based; design: dose 1 mg/kg, route intramuscular; conditions: in vivo, im, 120 h; in short: as §1
[13] = tested on: W256; experiment: Antitumor activity against cytoxan-resistant rat Walker 256 cells intramuscularly allografted in rat assessed as survival rate at 0.5 mg/kg, qd administered for 5 days; assay type: functional, organism-based; design: dose 0.5 mg/kg; in short: as §2
[14] = tested on: W256; experiment: Antitumor activity against rat Walker 256 cells intramuscularly allografted in rat assessed as survival rate at 0.062 mg/kg, qd administered for 5 days; assay type: functional, organism-based; design: dose 0.062 mg/kg; in short: as §2
[15] = tested on: W256; experiment: Antitumor activity against rat Walker 256 cells intramuscularly allografted in rat assessed as survival rate at 0.125 mg/kg, qd administered for 5 days; assay type: functional, organism-based; design: dose 0.125 mg/kg; in short: as §2
[16] = tested on: W256; experiment: Antitumor activity against cytoxan-resistant rat Walker 256 cells intramuscularly allografted in rat assessed as tumor growth inhibition at 0.12 mg/kg, qd administered for 5 days relative to control; assay type: functional; conditions: W256, im, 120 h, route intramuscular, read-out: TGI; in short: as §3
[17] = tested on: W256; experiment: Antitumor activity against rat Walker 256 cells intramuscularly allografted in rat assessed as tumor growth inhibition at 2 mg/kg, qd administered for 5 days relative to control; assay type: functional; conditions: W256, im, 120 h, route intramuscular, read-out: TGI
In short: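 Walker 256 carcinoma grown as a solid tumour in rats, with one injection daily for 5 days. Response is given as T/C %, the treated-group measure over the untreated-control tumour measure; a smaller value means more activity. Host toxicity is the mean net weight change of treated minus control animals, in grams.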

[18] = tested on: W256; experiment: Antitumor activity against rat Walker 256 cells intramuscularly allografted in rat assessed as survival rate at 0.031 mg/kg, qd administered for 5 days; assay type: functional, organism-based; design: dose 0.031 mg/kg; in short: as §2
[19] = Therapeutic index, ratio of LD50 for rat allografted with rat Walker 256 cells to ED10 for antitumor activity against rat Walker 256 cells intramuscularly allografted in rat; assay type: cell-based; conditions: read-out: TI
In short: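 Therapeutic index is LD50/ED10 in the Walker 256 solid tumour system. ED10 is the dose giving a 10% tumour weight reduction, with values extrapolated from dose-response data.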

[20] = tested on: Rattus norvegicus; experiment: Toxicity in rat allografted with rat Walker 256 cells intramuscularly assessed as change in body weight at 0.25 mg/kg, qd administered for 5 days; assay type: organism-based; design: dose 0.25 mg/kg, route intramuscular; conditions: in vivo, im, 120 h; in short: as §1
[21] = tested on: W256; experiment: Antitumor activity against cytoxan-resistant rat Walker 256 cells intramuscularly allografted in rat assessed as survival rate at 0.25 mg/kg, qd administered for 5 days; assay type: functional, organism-based; design: dose 0.25 mg/kg; in short: as §2

C=CCN(CC=C)P(=O)(N1CC1)N1CC1
Activity [1]: -44 g
Activity [2]: -14 g
Activity [3]: Active
Activity [4]: Active
inhibition in vivo at 0.25 mg/kg [5]: 60%
inhibition in vivo at 0.25 mg/kg [6]: 0%
Activity [7]: -5 g
inhibition in vivo at 0.5 mg/kg [8]: 0%
Activity [9]: Non-toxic
Activity [10]: Active
Activity [11]: -6 g
Activity [12]: -26 g
Activity [13]: Active
Activity [14]: Active
Activity [15]: Active
inhibition in vivo at 0.12 mg/kg [16]: 98%
inhibition in vivo at 2 mg/kg [17]: 0%
Activity [18]: Active
selectivity ratio [19]: 10
Activity [20]: -12 g
Activity [21]: Active
